Results as given in ChEMBL document CHEMBL1926592, “Synthesis and in vitro evaluation of fluorinated styryl benzazoles as amyloid-probes” (Bioorg Med Chem, 2011).
Active and inactive are the calls of the source. The calls are words filed in the database; no cut-off is given here.

Columns and labels:
Albumin = Albumin (Bos taurus, UniProt P02769); assay: Binding affinity to bovine serum albumin by fluorescence intensity assay; assay type: ADME; conditions: cattle, isolated protein
In short: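 BSA titrated with increasing ligand concentrations in 50 mM Tris-HCl pH 7.4, in the same way as the fibril assays. Intrinsic fluorescence intensity was read on a plate reader with dye-blank background subtracted. Kd came from a single-site saturation curve fit.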

Homo sapiens [1] = species: Homo sapiens; assay: Binding affinity to human insulin fibril assessed as intrinsic fluorescence intensity
[2] = molecular target: T1, Amyloid-beta precursor protein (Homo sapiens, UniProt P05067); assay: Binding affinity to human amyloid beta (1 to 42) fibril assessed as increase in intrinsic fluorescence intensity at 2.25 uM relative to equimolar monomeric specie
T1 sequence (P05067 whole entry): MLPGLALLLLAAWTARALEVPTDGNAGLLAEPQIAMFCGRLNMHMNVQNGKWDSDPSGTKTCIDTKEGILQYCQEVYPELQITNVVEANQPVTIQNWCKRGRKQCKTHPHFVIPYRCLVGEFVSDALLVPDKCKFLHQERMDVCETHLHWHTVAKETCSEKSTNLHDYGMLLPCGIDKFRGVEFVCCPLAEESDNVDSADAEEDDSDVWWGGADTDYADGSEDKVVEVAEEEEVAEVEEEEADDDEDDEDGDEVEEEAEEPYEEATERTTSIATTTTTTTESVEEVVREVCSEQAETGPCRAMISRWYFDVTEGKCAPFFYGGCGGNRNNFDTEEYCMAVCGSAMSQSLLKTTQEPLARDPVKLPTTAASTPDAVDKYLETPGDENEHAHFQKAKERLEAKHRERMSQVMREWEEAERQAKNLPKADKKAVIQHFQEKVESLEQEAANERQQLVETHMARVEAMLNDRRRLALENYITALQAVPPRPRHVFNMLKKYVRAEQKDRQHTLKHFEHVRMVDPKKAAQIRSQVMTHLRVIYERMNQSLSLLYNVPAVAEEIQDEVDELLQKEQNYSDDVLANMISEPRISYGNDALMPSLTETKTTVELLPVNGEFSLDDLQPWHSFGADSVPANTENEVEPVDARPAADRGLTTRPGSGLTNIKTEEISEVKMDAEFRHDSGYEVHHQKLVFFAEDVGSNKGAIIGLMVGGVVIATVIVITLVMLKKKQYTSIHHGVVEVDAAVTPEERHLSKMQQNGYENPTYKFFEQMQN

[3] = molecular target: Alpha-synuclein (Homo sapiens) (UniProt P37840); assay: Binding affinity to human alpha-synuclein fibril by fluorescence intensity assay
Insulin (Homo sapiens) = Insulin (Homo sapiens) (UniProt P01308); assay: Binding affinity to human insulin monomer by fluorescence intensity assay
Sequence of Insulin (Homo sapiens) (P01308 whole entry): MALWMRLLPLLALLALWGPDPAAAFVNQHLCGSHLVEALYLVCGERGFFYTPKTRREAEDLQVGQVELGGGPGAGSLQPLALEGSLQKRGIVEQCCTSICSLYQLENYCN

[4] = molecular target: T1, Amyloid-beta precursor protein; assay: Binding affinity to human amyloid beta (1 to 42) monomer by fluorescence intensity assay
Homo sapiens [5] = species: Homo sapiens; assay: Binding affinity to human insulin fibril assessed as increase in intrinsic fluorescence intensity at 2.25 uM relative to equimolar monomeric specie
[6] = molecular target: Alpha-synuclein (Homo sapiens) (UniProt P37840); assay: Binding affinity to human alpha-synuclein monomer expressed in Escherichia coli BL21 by fluorescence intensity assay
[7] = molecular target: T1, Amyloid-beta precursor protein; assay: Binding affinity to human amyloid beta (1 to 42) fibril assessed as intrinsic fluorescence intensity
[8] = Binding affinity to human insulin fibril by fluorescence intensity assay
In short: (§1)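 Fibrils grown from human insulin (3 mg/mL, Tris-HCl 50 mM pH 3), E. coli-expressed human α-syn (3 mg/mL, pH 7.4) or Aβ(1–42) (0.5 mg/ml, 1% NH4OH). Fibril level taken as supernatant protein depletion. Fixed fibrils (3.5–11.35) titrated with ligand (DMSO stock diluted into 50 mM Tris-HCl pH 7.4). Plate-reader intensity read at each ligand's maximal excitation/emission wavelengths, dye blanks subtracted. Kd from single-site saturation fit.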

Homo sapiens [9] = species: Homo sapiens; assay: Binding affinity to human […] fibril assessed as intrinsic fluorescence intensity
[10] = molecular target: T1, Amyloid-beta precursor protein; assay: Binding affinity to human amyloid beta (1 to 42) fibril by fluorescence intensity assay
In short: as §1, with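 “depletion.” for “depletion. Fixed fibrils (3.5–11.35) titrated with ligand (DMSO stock diluted into 50 mM Tris-HCl pH 7.4).”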

Homo sapiens [11] = species: Homo sapiens; assay: Binding affinity to human […] fibril assessed as increase in intrinsic fluorescence intensity at 2.25 uM relative to equimolar monomeric specie

Sequence of Albumin (P02769 whole entry): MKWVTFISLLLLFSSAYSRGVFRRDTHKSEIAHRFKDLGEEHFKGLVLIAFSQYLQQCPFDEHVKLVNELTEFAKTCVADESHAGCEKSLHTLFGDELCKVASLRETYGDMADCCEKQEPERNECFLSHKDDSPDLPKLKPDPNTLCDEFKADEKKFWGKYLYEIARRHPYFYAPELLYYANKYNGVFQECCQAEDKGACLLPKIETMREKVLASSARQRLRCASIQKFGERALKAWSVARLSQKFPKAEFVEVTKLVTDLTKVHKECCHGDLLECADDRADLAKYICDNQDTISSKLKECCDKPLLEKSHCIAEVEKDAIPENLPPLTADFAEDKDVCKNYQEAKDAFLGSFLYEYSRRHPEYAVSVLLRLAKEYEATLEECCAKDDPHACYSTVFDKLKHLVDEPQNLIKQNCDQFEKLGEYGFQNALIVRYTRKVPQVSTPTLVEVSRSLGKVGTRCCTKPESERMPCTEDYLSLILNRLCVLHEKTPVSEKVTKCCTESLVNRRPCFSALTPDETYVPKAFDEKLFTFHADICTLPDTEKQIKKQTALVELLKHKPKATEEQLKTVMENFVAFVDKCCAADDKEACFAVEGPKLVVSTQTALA

Activity (Albumin) | Activity (Homo sapiens [1]) | fold change (FC) [2] | Kd [3] | Activity (Insulin (Homo sapiens)) | Activity [4] | fold change (FC) (Homo sapiens [5]) | Activity [6] | Activity [7] | Kd [8] | Activity (Homo sapiens [9]) | Kd [10] | fold change (FC) (Homo sapiens [11]) | SMILES
Not Active | Active | 5.17 | 1.81 µM⁻¹ | inactive | inactive | 3.63 | inactive | Active | 1.22 µM⁻¹ | Active | 5.19 µM⁻¹ | 2.23 | CN(CCF)c1ccc(/C=C/c2nc3ccccc3n2C)cc1
Not Active | Active | 2.71 | 3.31 µM⁻¹ | inactive | inactive | 2.49 | inactive | Active | 1.54 µM⁻¹ | Active | 3.63 µM⁻¹ | 4.5 | CN(CCF)c1ccc(/C=C/c2nc3ccccc3[nH]2)cc1
Not Active | Active | 7.41 | 1.38 µM⁻¹ | inactive | inactive | 3.3 | inactive | Active | 1.79 µM⁻¹ | Active | 10.67 µM⁻¹ | 4.48 | CN(CCF)c1ccc(/C=C/c2nc3ccccc3s2)cc1
Not Active | Active | 2.69 | 3.24 µM⁻¹ | inactive | inactive | 1.98 | inactive | Active | 2.28 µM⁻¹ | Active | 4.48 µM⁻¹ | 1.98 | CN(CCF)c1ccc(/C=C/c2nc3ccccc3o2)cc1
Not Active | Active | 11.3 | 7.35 µM⁻¹ | inactive | inactive | 2.98 | inactive | Active | 8.59 µM⁻¹ | Active | 23.96 µM⁻¹ | 9.48 | CN(CCF)c1ccc(/C=C\c2nc3ccccc3s2)cc1
Not Active | Active | – | – | inactive | inactive | – | inactive | Active | – | Active | – | – | CN(CCF)c1ccc(/C=C\c2nc3ccccc3[nH]2)cc1
Not Active | Active | 1.28 | 7.43 µM⁻¹ | inactive | inactive | 1.6 | inactive | Active | 3.24 µM⁻¹ | Active | 5.99 µM⁻¹ | 1.63 | CN(CCF)c1ccc(/C=C\c2nc3ccccc3o2)cc1
– | – | – | – | – | – | – | – | – | 2.54 µM⁻¹ | – | – | – | Cc1ccc2c(c1)sc(-c1ccc(N(C)C)cc1)[n+]2C.[Cl-] [THIOFLAVIN T]
Not Active | Active | 5.9 | 1.85 µM⁻¹ | inactive | inactive | 2.84 | inactive | Active | 3.86 µM⁻¹ | Active | 3.52 µM⁻¹ | 2.84 | CN(CCF)c1ccc(/C=C\c2nc3ccccc3n2C)cc1
